From ChEMBL document CHEMBL4689842, “EUbOPEN Chemogenomics Library wave 1” (2021)
Several values for one entry are separate records, joined by “and”; a condition that tells them apart may be missing. Identical values can stand only once.

Assays:
Fibroblast = experiment: Incucyte cell viability with human fibroblast; assay type: toxicity, cell-based; conditions: 10 µM, compound concentration 10 uM; note: filed as whole numbers so only -1 and 0 and 1 occur
HEK-293T = experiment: Multiplex assay against HEK293T; assay type: toxicity, cell-based; conditions: human;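 for Population Tubulin-Different-Phenotype (%): share of the cells with healthy nuclei that show this phenotype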
Procedure, shortened: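 Phenotypes for tubulin, mitochondrial mass and membrane permeability are expressed as per cents of healthy-nucleus cells. Cells were stained live at seeding with Hoechst33342, BioTracker Green Microtubule Cytoskeleton Dye, MitoTracker Red and Annexin V Alexa Fluor 680, then imaged after compound addition on a CQ1 microscope at 37°C and 5% CO2. Machine-learning gating in CellPathfinder separated Hoechst high-intensity objects from normal cells, divided normal cells by nuclear state (healthy, pyknosed, fragmented) and divided pyknosed cells into mitotic or apoptotic.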

[1] = 12 h, 1 µM, compound concentration 1 uM, replicate 1
[2] = 12 h, 1 µM, compound concentration 1 uM, replicate 2
[3] = 12 h, 10 µM, compound concentration 10 uM, replicate 1
[4] = 12 h, 10 µM, compound concentration 10 uM, replicate 2
[5] = 24 h, 1 µM, compound concentration 1 uM, replicate 1
[6] = 24 h, 1 µM, compound concentration 1 uM, replicate 2
[7] = 24 h, 10 µM, compound concentration 10 uM, replicate 1
[8] = 24 h, 10 µM, compound concentration 10 uM, replicate 2
[9] = 48 h, 10 µM, compound concentration 10 uM, replicate 1
[10] = 48 h, 10 µM, compound concentration 10 uM, replicate 2

Cc1c(Nc2ccc(S(=O)(=O)N3CCN(C)CC3)cc2F)nc2ccc(-c3cnn(C4CC4)c3)cn2c1=O
Growth Rate (Fibroblast; 0 h, replicate number 1, timepoint 0 hours): 0 | Growth Rate (Fibroblast; 12 h, replicate number 1, timepoint 12 hours): 1 | Growth Rate (Fibroblast; 18 h, replicate number 1, timepoint 18 hours): 1 | Growth Rate (Fibroblast; 24 h, replicate number 1, timepoint 24 hours): 1 | Population Apoptotic (%) (HEK-293T; [1]): 19% | Population Fragmented Nuclei (%) (HEK-293T; [1]): 13% | Population Healthy Nuclei (%) (HEK-293T; [1]): 67% | Population Hoechst High Intensity Objects (%) (HEK-293T; [1]): 9% | Population Membrane Permeable-Phenotype (%) (HEK-293T; [1]): 4% | Population Mitochondria Different-Phenotype (%) (HEK-293T; [1]): 6% | Population Mitotic Cells (%) (HEK-293T; [1]): 80% | Population Normal (%) (HEK-293T; [1]): 90% | Population Pyknosed Nuclei (%) (HEK-293T; [1]): 18% | Population Tubulin-Different-Phenotype (%) (HEK-293T; [1]): 6% | Total Cell Count (HEK-293T; [1]): 755 | Population Apoptotic (%) (HEK-293T; [2]): 10% | Population Fragmented Nuclei (%) (HEK-293T; [2]): 7% | Population Healthy Nuclei (%) (HEK-293T; [2]): 87% | Population Hoechst High Intensity Objects (%) (HEK-293T; [2]): 2% | Population Membrane Permeable-Phenotype (%) (HEK-293T; [2]): 2% | Population Mitochondria Different-Phenotype (%) (HEK-293T; [2]): 9% | Population Mitotic Cells (%) (HEK-293T; [2]): 89% | Population Normal (%) (HEK-293T; [2]): 97% | Population Pyknosed Nuclei (%) (HEK-293T; [2]): 4% | Population Tubulin-Different-Phenotype (%) (HEK-293T; [2]): 10% | Total Cell Count (HEK-293T; [2]): 1860 | Population Apoptotic (%) (HEK-293T; [3]): 43% and 17% | Population Fragmented Nuclei (%) (HEK-293T; [3]): 44% and 17% | Population Healthy Nuclei (%) (HEK-293T; [3]): 37% and 61% | Population Hoechst High Intensity Objects (%) (HEK-293T; [3]): 45% and 18% | Population Membrane Permeable-Phenotype (%) (HEK-293T; [3]): 2% and 7% | Population Mitotic Cells (%) (HEK-293T; [3]): 56% and 82% | Population Normal (%) (HEK-293T; [3]): 54% and 81% | Population Pyknosed Nuclei (%) (HEK-293T; [3]): 18% and 20% | Population Tubulin-Different-Phenotype (%) (HEK-293T; [3]): 40% and 15% | Total Cell Count (HEK-293T; [3]): 1012 and 786 | Population Apoptotic (%) (HEK-293T; [4]): 16% and 6% | Population Fragmented Nuclei (%) (HEK-293T; [4]): 14% and 9% | Population Healthy Nuclei (%) (HEK-293T; [4]): 32% and 84% | Population Hoechst High Intensity Objects (%) (HEK-293T; [4]): 22% and 9% | Population Membrane Permeable-Phenotype (%) (HEK-293T; [4]): 4% and 8% | Population Mitotic Cells (%) (HEK-293T; [4]): 83% and 93% | Population Normal (%) (HEK-293T; [4]): 77% and 90% | Population Tubulin-Different-Phenotype (%) (HEK-293T; [4]): 64% and 33% | Population Apoptotic (%) (HEK-293T; [5]): 15% | Population Fragmented Nuclei (%) (HEK-293T; [5]): 11% | Population Healthy Nuclei (%) (HEK-293T; [5]): 77% | Population Hoechst High Intensity Objects (%) (HEK-293T; [5]): 5% | Population Membrane Permeable-Phenotype (%) (HEK-293T; [5]): 8% | Population Mitochondria Different-Phenotype (%) (HEK-293T; [5]): 4% | Population Mitotic Cells (%) (HEK-293T; [5]): 84% | Population Normal (%) (HEK-293T; [5]): 94% | Population Pyknosed Nuclei (%) (HEK-293T; [5]): 10% | Population Tubulin-Different-Phenotype (%) (HEK-293T; [5]): 10% | Total Cell Count (HEK-293T; [5]): 923 | Population Apoptotic (%) (HEK-293T; [6]): 1% | Population Fragmented Nuclei (%) (HEK-293T; [6]): 23% | Population Healthy Nuclei (%) (HEK-293T; [6]): 74% | Population Hoechst High Intensity Objects (%) (HEK-293T; [6]): 2% | Population Membrane Permeable-Phenotype (%) (HEK-293T; [6]): 7% | Population Mitochondria Different-Phenotype (%) (HEK-293T; [6]): 2% | Population Mitotic Cells (%) (HEK-293T; [6]): 98% | Population Normal (%) (HEK-293T; [6]): 97% | Population Pyknosed Nuclei (%) (HEK-293T; [6]): 1% | Population Tubulin-Different-Phenotype (%) (HEK-293T; [6]): 14% | Total Cell Count (HEK-293T; [6]): 3127 | Population Apoptotic (%) (HEK-293T; [7]): 41% | Population Healthy Nuclei (%) (HEK-293T; [7]): 39% and 75% | Population Membrane Permeable-Phenotype (%) (HEK-293T; [7]): 8% | Population Mitotic Cells (%) (HEK-293T; [7]): 58% and 76% | Population Normal (%) (HEK-293T; [7]): 56% and 86% | Population Pyknosed Nuclei (%) (HEK-293T; [7]): 16% and 12% | Population Tubulin-Different-Phenotype (%) (HEK-293T; [7]): 51% and 32% | Total Cell Count (HEK-293T; [7]): 1052 and 818 | Population Fragmented Nuclei (%) (HEK-293T; [8]): 11% and 14% | Population Healthy Nuclei (%) (HEK-293T; [8]): 42% and 80% | Population Mitotic Cells (%) (HEK-293T; [8]): 77% and 93% | Population Normal (%) (HEK-293T; [8]): 75% and 92% | Population Tubulin-Different-Phenotype (%) (HEK-293T; [8]): 64% and 49% | Population Apoptotic (%) (HEK-293T; [9]): 44% | Population Fragmented Nuclei (%) (HEK-293T; [9]): 37% | Population Healthy Nuclei (%) (HEK-293T; [9]): 47% | Population Hoechst High Intensity Objects (%) (HEK-293T; [9]): 40% | Population Membrane Permeable-Phenotype (%) (HEK-293T; [9]): 5% | Population Mitochondria Different-Phenotype (%) (HEK-293T; [9]): 35% | Population Mitotic Cells (%) (HEK-293T; [9]): 55% | Population Normal (%) (HEK-293T; [9]): 59% | Population Pyknosed Nuclei (%) (HEK-293T; [9]): 14% | Population Tubulin-Different-Phenotype (%) (HEK-293T; [9]): 58% | Total Cell Count (HEK-293T; [9]): 1023 | Population Apoptotic (%) (HEK-293T; [10]): 26% | Population Fragmented Nuclei (%) (HEK-293T; [10]): 12% | Population Healthy Nuclei (%) (HEK-293T; [10]): 61% | Population Hoechst High Intensity Objects (%) (HEK-293T; [10]): 19% | Population Membrane Permeable-Phenotype (%) (HEK-293T; [10]): 12% | Population Mitotic Cells (%) (HEK-293T; [10]): 73% | Population Normal (%) (HEK-293T; [10]): 80% | Population Pyknosed Nuclei (%) (HEK-293T; [10]): 25% | Population Tubulin-Different-Phenotype (%) (HEK-293T; [10]): 69% | Total Cell Count (HEK-293T; [10]): 372
